Experimental data as given in ChEMBL document CHEMBL3272087, “Antifertility agents. 12. Structure-activity relationship of 3,4-diphenylchromenes and -chromans” (1976).
Activity calls are given as the source filed them. The calls are words filed in the database; no cut-off is given here.

What was measured:
Rattus norvegicus [1] = test: Estrogenic activity in immature female rat assessed as mixture of leukocytes,epithelial cells and estrus smear with cornified cells at 10 mg/kg, po bid for 3 days; type: functional, organism-based; design: dose 10 mg/kg
Procedure, shortened: (§1)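 Immature female rats, 25-30 g. Vaginal smear scored as + (leucocytes with epithelial cells), ++ (proestrus, nucleated or nucleated plus cornified cells) or +++ (estrus, cornified cells only). Estrone used as standard.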

Rattus norvegicus [2] = test: Antifertility activity in po dosed pregnant female albino rat assessed as absence of implantation in both uterine horns on day 10 of pregnancy compound administered for 5 days; type: functional
Procedure, shortened: (§2)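 Mated rats of proven fertility; day 1 = sperm-positive vaginal smear. Compound macerated with gum acacia, given orally days 1-5, five animals per group; initial dose 20 mg/kg/day unless stated otherwise. Uterine horns examined on day 10; scored positive only when implantations totally absent in both horns.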

Rattus norvegicus [3] = test: Estrogenic activity in immature female rat assessed as uterine weight on day 4 at 10 mg/kg, po bid for 3 days (reference value: 13.6 +/- 0.8 mg); type: functional
Rattus norvegicus [4] = test: Estrogenic activity in immature female rat assessed as vaginal opening at 10 mg/kg, po bid for 3 days; type: functional, organism-based; design: dose 10 mg/kg
Procedure, shortened: (§3)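 Immature female rats, 25-30 g, scored for presence or absence of vaginal opening. Failure to induce opening was taken as complete absence of estrogenic activity.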

Rattus norvegicus [5] = test: Estrogenic activity in immature female rat assessed as mixture of leukocytes, epithelial cells and proestrus smear with nucleated and cornified cells at 10 mg/kg, po bid for 3 days; type: functional, organism-based; design: dose 10 mg/kg; conditions: Epithelial cell; procedure, shortened: as §1
Rattus norvegicus [6] = test: Antifertility activity in pregnant female albino rat assessed as implantation in both uterine horns on day 10 of pregnancy at 20 mg/kg/day, po for 5 days; type: functional, organism-based; procedure, shortened: as §2
Rattus norvegicus [7] = test: Estrogenic activity in immature female rat assessed as diestrus smear with leukocytes and mixture of leukocytes,epithelial cells at 10 mg/kg, po bid for 3 days; type: functional, organism-based; design: dose 10 mg/kg; procedure, shortened: as §1
Rattus norvegicus [8] = test: Estrogenic activity in immature female rat assessed as diestrus smear with leukocytes at 10 mg/kg, po bid for 3 days; type: functional, organism-based; design: dose 10 mg/kg; procedure, shortened: as §1
Rattus norvegicus [9] = test: Estrogenic activity in immature female rat assessed as diestrus smear with leukocytes and proestrus smear with nucleated and cornified cells at 5 mg/kg, po bid for 3 days; type: functional, organism-based; design: dose 5 mg/kg; procedure, shortened: as §1
Rattus norvegicus [10] = test: Estrogenic activity in immature female rat assessed as uterine weight on day 4 at 5 mg/kg, po bid for 3 days (reference value: 13.6 +/- 0.8 mg); type: functional
Rattus norvegicus [11] = test: Estrogenic activity in immature female rat assessed as vaginal opening at 5 mg/kg, po bid for 3 days; type: functional, organism-based; design: dose 5 mg/kg; procedure, shortened: as §3
Rattus norvegicus [12] = test: Estrogenic activity in immature female rat assessed as mixture of leukocytes and epithelial cells at 10 mg/kg, po bid for 3 days; type: functional, organism-based; design: dose 10 mg/kg; conditions: Epithelial cell; procedure, shortened: as §1

| Compound | ED100 (Rattus norvegicus [2]) | Activity (Rattus norvegicus [3]) | Activity (Rattus norvegicus [4]) | Activity (Rattus norvegicus [6]) | also measured |
| --- | --- | --- | --- | --- | --- |
| COc1ccc2c(c1)OC(C)(C)[C@@H](c1ccccc1)[C@@H]2c1ccc(OCCN2CCCC2)cc1 [LEVORMELOXIFENE] | 0.25 mg/kg | 48.3 mg | Active |  | Activity (Rattus norvegicus [1]): Active |
| COc1ccc2c(c1)OC(C)(C)C(c1ccccc1)=C2c1ccc(O)cc1 |  | 49.2 mg | Active | inactive | Activity (Rattus norvegicus [5]): Active |
| COc1ccc2c(c1)OC(C)(C)[C@H](c1ccccc1)[C@@H]2c1ccc(O)cc1 (relative stereo) |  |  |  | inactive |  |
| COc1ccc2c(c1)OC(C)(C)C(c1ccccc1)=C2c1ccc(OCCN2CCCC2)cc1.Cl | 5 mg/kg |  |  |  |  |
| CC1(C)Oc2ccccc2C(c2ccc(O)cc2)=C1c1ccccc1 |  |  |  | inactive |  |
| COc1ccc2c(c1)OC(C)(C)[C@H](c1ccccc1)[C@H]2c1ccc(O)cc1 (relative stereo) |  |  |  | inactive |  |
| COc1ccc2c(c1)OC[C@H](c1ccccc1)[C@H]2c1ccc(OCCN2CCCC2)cc1 (relative stereo) | 0.25 mg/kg | 48.3 mg | Active |  | Activity (Rattus norvegicus [7]): Active |
| CCN(CC)CCOc1ccc(C2=C(c3ccccc3)C(C)(C)Oc3cc(OC)ccc32)cc1.Cl | 10 mg/kg | 42 mg | Active |  | Activity (Rattus norvegicus [7]): Active |
| CCC1(CC)Oc2cc(OC)ccc2C(c2ccc(O)cc2)=C1c1ccccc1 |  | 39.2 mg | Active | inactive | Activity (Rattus norvegicus [8]): Active |
| CCC1(CC)Oc2cc(OC)ccc2[C@H](c2ccc(OCCN3CCCC3)cc2)[C@H]1c1ccccc1 | 5 mg/kg | 46.6 mg | Active |  | Activity (Rattus norvegicus [1]): Active |
| COc1ccc(C2=C(c3ccccc3)C(C)(C)Oc3cc(O)ccc32)cc1 |  |  |  | inactive |  |
| COc1ccc(C2=C(c3ccccc3)C(C)(C)Oc3cc(OCCN4CCCC4)ccc32)cc1.Cl | 10 mg/kg |  |  |  |  |
| COc1ccc2c(c1)OC(C)(C)C(c1ccc(Cl)cc1)=C2c1ccc(OCCN2CCCC2)cc1.Cl | 5 mg/kg |  |  |  |  |
| Cc1ccc2c(c1)[C@H](c1ccccc1)[C@@H](c1ccccc1)CO2 (relative stereo) |  |  |  | inactive |  |
| COc1ccc2c(c1)OC[C@H](c1ccccc1)[C@@H]2c1ccc(OCCN2CCCC2)cc1 (relative stereo) | 1 mg/kg | 50.6 mg | Active |  | Activity (Rattus norvegicus [9]): Active; Activity (Rattus norvegicus [10]): 43.7 mg; Activity (Rattus norvegicus [11]): Active; Activity (Rattus norvegicus [12]): Active |
| COc1ccc(C2=C(c3ccc(OC)cc3)C(C)(C)Oc3cc(OC)ccc32)cc1 |  |  |  | inactive |  |
| CCC1(CC)Oc2cc(OC)ccc2[C@@H](c2ccc(OCCN3CCCC3)cc2)[C@H]1c1ccccc1 |  | 16.5 mg |  | inactive |  |
| COc1ccc2c(c1)OC(C)(C)C(c1ccc(Cl)cc1)=C2c1ccc(O)cc1 |  |  |  | inactive |  |
| COc1ccc2c(c1)OC(C)(C)[C@@H](c1ccccc1)[C@H]2c1ccc(OCCN2CCCC2)cc1 |  | 20.5 mg |  | inactive |  |
| CC1(C)Oc2ccccc2C(c2ccc(OCCN3CCCC3)cc2)=C1c1ccccc1.Cl | 10 mg/kg |  |  |  |  |
| CCC1(CC)Oc2cc(OC)ccc2[C@@H](c2ccc(O)cc2)[C@H]1c1ccccc1 (relative stereo) |  | 14.6 mg |  | inactive |  |
| COc1ccc2c(c1)OCC(c1ccccc1)=C2c1ccc(OCCN2CCCC2)cc1 | 0.15 mg/kg | 37.4 mg | Active |  | Activity (Rattus norvegicus [8]): Active |
| CCC1(CC)Oc2cc(OC)ccc2C(c2ccc(OCCN3CCCC3)cc2)=C1c1ccccc1.Cl | 10 mg/kg | 35.4 mg | Active |  | Activity (Rattus norvegicus [8]): Active |
| Cc1ccc2c(c1)[C@@H](c1ccccc1)[C@@H](c1ccccc1)CO2 (relative stereo) |  |  |  | inactive |  |
